In series [1] the target is T1, Corticotropin-releasing factor receptor 1 (Rattus norvegicus, UniProt P35353).
T1 sequence (P35353 whole entry): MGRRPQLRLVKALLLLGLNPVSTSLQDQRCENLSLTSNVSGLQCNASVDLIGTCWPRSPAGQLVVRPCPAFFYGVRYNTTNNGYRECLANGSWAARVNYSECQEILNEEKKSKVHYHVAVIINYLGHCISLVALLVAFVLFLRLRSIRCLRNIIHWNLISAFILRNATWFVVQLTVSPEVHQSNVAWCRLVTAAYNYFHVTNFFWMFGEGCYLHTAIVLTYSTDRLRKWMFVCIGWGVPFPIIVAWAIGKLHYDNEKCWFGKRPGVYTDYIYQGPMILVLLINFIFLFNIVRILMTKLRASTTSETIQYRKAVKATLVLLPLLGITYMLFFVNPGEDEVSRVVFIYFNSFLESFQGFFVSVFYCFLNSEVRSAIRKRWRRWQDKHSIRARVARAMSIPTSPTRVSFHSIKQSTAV
The series can be described thus: Displacement of [125I]Tyr-ovine-CRF from CRF1 receptor in rat frontal cortex homogenate by gamma counting. The format is tissue-based.

Another series is filed under the species Rattus norvegicus. The series can be described thus: Metabolic stability in rat liver microsomes assessed as compound remaining after 10 mins. (In general: Microsomes from liver hold many membrane-bound enzymes, among them those of drug oxidation.)
For a further series, the species on record is Homo sapiens. The series can be described thus: Metabolic stability in human liver microsomes assessed as compound remaining after 10 mins.
Series [2] in a line: Dissociation constant, pKa at pH 2 to 11 by spectrophotometric titration method. The series is classed as physicochemical. The method, boiled down:
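pKa determined by a spectrophotometric titration method.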

Some results are limits rather than exact numbers.

Data on 22 compounds can be found in ChEMBL document CHEMBL1155418, “Synthesis and structure-activity relationships of N3-pyridylpyrazinones as corticotropin-releasing factor-1 (CRF1) receptor antagonists” (Bioorg Med Chem Lett, 2010).

As a reminder, the IC50 is the point on the concentration scale where inhibition reaches its midpoint. Low readings indicate greater potency, high ones weaker potency. Broadly, the share remaining is the share of the starting amount still present when the sample was taken. With `CCOc1nc(C)c(Nc2nc(Cl)cn([C@H](C)C3CC3)c2=O)cc1C`, the concentration for half-maximal inhibition (IC50) in series [1] amounted to 2.7 nM. The fraction remaining at 10 min was 81% in the series filed under Rattus norvegicus and 93% in the series filed under Homo sapiens.
`COc1nc(C)c(Nc2nc(Cl)cn([C@H](C)C3CC3)c2=O)c(OC)n1` registered an IC50 in series [1] of 240 nM. Further, the amount remaining at 10 min in the series filed under Rattus norvegicus worked out at 81%; in the series listed under Homo sapiens it was 86%.
`CC[C@H](C)[C@H](NC(=O)[C@H](CC(=O)O)NC(=O)[C@H](CC(C)C)NC(=O)[C@H](CC(C)C)NC(=O)[C@H](CCCCN)NC(=O)[C@H](CCCN=C(N)N)NC(=O)[C@H](CC(N)=O)NC(=O)[C@H](CO)NC(=O)[C@H](Cc1cnc[nH]1)NC(=O)[C@H](C)NC(=O)[C@H](CCC(N)=O)NC(=O)[C@H](CCC(N)=O)NC(=O)[C@H](C)NC(=O)[C@H](CC(C)C)NC(=O)[C@H](CCC(N)=O)NC(=O)[C@H](CC(=O)O)NC(=O)[C@H](C)NC(=O)[C@H](CCCCN)NC(=O)[C@@H](NC(=O)[C@H](CCSC)NC(=O)[C@H](CCC(=O)O)NC(=O)[C@H](CC(C)C)NC(=O)[C@@H](NC(=O)[C@H](CCC(=O)O)NC(=O)[C@H](CCCN=C(N)N)NC(=O)[C@H](CC(C)C)NC(=O)[C@H](CC(C)C)NC(=O)[C@H](Cc1cnc[nH]1)NC(=O)[C@H](Cc1ccccc1)NC(=O)[C@@H](NC(=O)[C@H](CC(C)C)NC(=O)[C@H](CC(=O)O)NC(=O)[C@H](CC(C)C)NC(=O)[C@H](CO)NC(=O)[C@@H](NC(=O)[C@@H]1CCCN1C(=O)[C@@H]1CCCN1C(=O)[C@H](CCC(=O)O)NC(=O)[C@H](CCC(N)=O)NC(=O)[C@@H](N)CO)[C@@H](C)CC)[C@@H](C)O)C(C)C)[C@@H](C)O)C(=O)N[C@@H](C)C(N)=O`: the IC50 in series [1] stood at 2.9 nM.
In general, pKa refers to the negative logarithm of the acid dissociation constant. In the case of `COc1cc(C)c(Nc2nc(Cl)cn([C@H](C)C3CC3)c2=O)c(C)n1`, in series [1], the IC50 amounted to 12 nM. In addition, the figures for the fraction remaining at 10 min in the series filed under Rattus norvegicus and in the series listed under Homo sapiens were 81% and 79%, respectively. In series [2], this compound returned a pKa of 3.8.
For the compound `COc1ccc(Nc2nc(Cl)cn([C@H](C)C3CC3)c2=O)c(C)n1`, in series [1], the IC50 is 11 nM. In addition, the share remaining at 10 min in the series filed under Rattus norvegicus amounted to 60%; in the series listed under Homo sapiens it was 89%. This compound also showed a pKa in series [2] of 3.2.
Take `COc1ccc(Nc2nc(Cl)cn([C@H](C)C3CC3)c2=O)c(OC)n1`: in series [1], the IC50 is 17 nM. Besides, the amount remaining at 10 min was found to be 25% in the series listed under Rattus norvegicus and 43% in the series filed under Homo sapiens.
`Cc1cc(Nc2nc(Cl)cn([C@H](C)C3CC3)c2=O)c(C)nc1N(C)C` gave an IC50 in series [1] of 0.68 nM. For the same compound, the fraction remaining at 10 min in the series filed under Rattus norvegicus amounted to 29%; in the series filed under Homo sapiens it was 54%.
`Cc1cc(C)c(Nc2nc(Cl)cn([C@H](C)C3CC3)c2=O)c(C)n1`: the IC50 in series [1] amounted to 65 nM. The results for the fraction remaining at 10 min in the series filed under Rattus norvegicus and in the series filed under Homo sapiens were 76% and 87%, respectively. In series [2], this compound displayed a pKa of 7.9.
Take `Cc1cc(Nc2nc(Cl)cn([C@H](C)C3CC3)c2=O)c(C)nc1N1CCCC1`: the concentration for half-maximal inhibition (IC50) in series [1] came to 6.8 nM. The results for the share remaining at 10 min in the series listed under Rattus norvegicus and in the series listed under Homo sapiens were 26% and 57%, respectively.
In series [1], `Cc1nc(C(F)(F)F)ccc1Nc1nc(Cl)cn([C@H](C)C2CC2)c1=O` came in with an IC50 of 720 nM.
Still for that read-out and setting: then `COc1nc(C(F)(F)F)c(Nc2nc(Cl)cn([C@H](C)C3CC3)c2=O)cc1C`, with 1.2 nM.
Turning to `Cc1nc(OC(F)F)ccc1Nc1nc(Cl)cn([C@H](C)C2CC2)c1=O`, the IC50 in series [1] is 1.2 nM. The same compound displayed a pKa in series [2] below 2.
`Cc1cc(OC(F)F)nc(C)c1Nc1nc(Cl)cn([C@H](C)C2CC2)c1=O` yielded an IC50 in series [1] of 2.1 nM. For the same compound, the amount remaining at 10 min in the series filed under Rattus norvegicus turned out to be 84%; in the series filed under Homo sapiens, 89%. In series [2], the pKa is below 2.
As to `COC[C@@H](C1CC1)n1cc(Cl)nc(Nc2ccc(OC(F)F)nc2C)c1=O`, in series [1], the IC50 amounted to 0.8 nM.
In series [1], `COC[C@H](C1CC1)n1cc(Cl)nc(Nc2ccc(OC(F)F)nc2C)c1=O` registered an IC50 of 1.2 nM.
Same read-out and setting: to `COC[C@H](C1CC1)n1cc(Cl)nc(Nc2c(C)cc(OC(F)F)nc2C)c1=O` belongs 4.7 nM; to `COc1nc(C)nc(C#N)c1Nc1nc(Cl)cn([C@H](C)C2CC2)c1=O`, 140 nM.
Take `COC[C@@H](C1CC1)n1cc(Cl)nc(Nc2c(C)nc(OC)nc2OC)c1=O`: the IC50 in series [1] came to 31 nM. The fraction remaining at 10 min came out at 25% in the series filed under Rattus norvegicus and 71% in the series filed under Homo sapiens.
In series [1], `COC[C@H](C1CC1)n1cc(Cl)nc(Nc2c(C)nc(OC)nc2OC)c1=O` registered an IC50 of 90 nM. The values for the fraction remaining at 10 min in the series filed under Rattus norvegicus and in the series listed under Homo sapiens were 18% and 45%, respectively.
In series [1], `COc1ccc(Nc2nc(Cl)cn([C@H](C)C3CC3)c2=O)c(C(F)(F)F)n1` yielded an IC50 of 1.6 nM. In addition, in series [2], the pKa is below 2.
On to `COc1nc(C)c(Nc2nc(Cl)cn([C@H](C)C3CC3)c2=O)cc1C`, for which the share remaining at 10 min came to 55% in the series filed under Rattus norvegicus and 77% in the series filed under Homo sapiens. This compound yielded a pKa in series [2] of 3.6.
With `Cc1cc(Nc2nc(Cl)cn([C@H](C)C3CC3)c2=O)c(C)nc1OC(F)F`, the amount remaining at 10 min in the series filed under Rattus norvegicus worked out at 86%; in the series listed under Homo sapiens, 100%. The pKa in series [2] is below 2.
